Source: PubChem BioAssay (Sanford-Burnham Center for Chemical Genomics)
APJ antag – antagonists of human apelin receptor APJ, primary screen, CHO-K1 cells, beta-arrestin complementation, luminescence; P35414; actives 0.32% (n = 330,000); inhibition, % at 20 µM;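 active = inhibition above about 40% at 20 µM, limit read from the data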;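 note: cells challenged with 10 nM apelin-13 agonist together with compound; plate controls were apelin-13 plus DMSO wells for no effect and DMSO wells lacking apelin-13 for full effect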
APJ agonist – agonists of human apelin receptor APJ, primary screen, CHO-K1 cells, PathHunter beta-arrestin, luminescence. P35414. 0% DMSO wells, 100% apelin. activation, % at 20 µM. actives 0.11% (n = 330,000);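 active = activation more than six SD over the plate average, tested at 20 µM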;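 note: 0% = DMSO alone and 100% = apelin-13 at 10 nM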
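Test system – PathHunter CHO-K1 APJ (AGTRL-1) beta-arrestin reporter cells · Input – 1000 cells/well · Compound – single test compound dose, 20 µM final, 1% DMSO · Times – compound stimulation 90 min at 25 °C, detection 60 min · Technique – beta-gal luminescence · Read-out basis – APJ–arrestin association signal · Control set – negative DMSO alone, positive Apelin-13 at 10 nM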
CCR6 antag – CCR6 receptor antagonists, primary screen, cell-based, CHO-K1, luminescence, beta-arrestin, uHTS. actives 0.49% (n = 340,000). AID 493098, 2011. inhibition, % at 20 µM. CHO-K1 CCR6 PathHunter beta-arrestin, CCL20-stimulated. C-C chemokine receptor type 6 (Homo sapiens), P51684;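 active = compounds whose inhibition of the agonist-driven luminescence signal at 20 µM reaches about 50%, limit read from the data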;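 note: cells stimulated with CCL20 at 14 nM final; plate controls were DMSO with CCL20 for no effect and DMSO without agonist for full effect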
Target sequence (P51684 whole entry, looked up): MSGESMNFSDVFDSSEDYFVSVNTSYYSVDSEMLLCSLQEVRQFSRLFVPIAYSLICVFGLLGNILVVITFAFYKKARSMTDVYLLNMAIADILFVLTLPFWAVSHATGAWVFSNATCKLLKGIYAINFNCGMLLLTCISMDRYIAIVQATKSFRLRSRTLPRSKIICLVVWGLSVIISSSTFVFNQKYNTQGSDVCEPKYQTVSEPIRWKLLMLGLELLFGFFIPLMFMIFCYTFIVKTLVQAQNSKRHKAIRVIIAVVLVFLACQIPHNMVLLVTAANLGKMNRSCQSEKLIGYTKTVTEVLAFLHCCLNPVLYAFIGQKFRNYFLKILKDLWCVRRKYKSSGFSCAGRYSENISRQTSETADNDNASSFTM
EBI2 antag – EBI2 receptor antagonists, beta-arrestin recruitment, primary screen, cell-based, luminescence, 7a,25-OHC stimulation, uHTS; inhibition, % at 5 µM; 7a,25-OHC stimulated; actives 0.81% (n = 360,000); G-protein coupled receptor 183 (Homo sapiens), P32249; AID 651636, 2012; in the data active = inhibition above about 38%;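 note: enzyme fragment complementation signal reports receptor beta-arrestin coupling in cells; 0% = agonist plus DMSO wells and 100% = wells without agonist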
CXCR6 block – CXCR6 receptor inhibitors, primary screen, cell-based, beta-arrestin, luminescence, CHO-K1 PathHunter, 1536-well. C-X-C chemokine receptor type 6 (Homo sapiens), O00574. inhibition, % at 20 µM. actives 0.36% (n = 360,000); in the data active = inhibition above about 34%, passing the limit was not always enough;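 note: antagonist mode with CXCL16 agonist at 10 nM final; 0% = 10 nM CXCL16 with DMSO and 100% = unstimulated wells without agonist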
Target sequence (O00574 whole entry, looked up): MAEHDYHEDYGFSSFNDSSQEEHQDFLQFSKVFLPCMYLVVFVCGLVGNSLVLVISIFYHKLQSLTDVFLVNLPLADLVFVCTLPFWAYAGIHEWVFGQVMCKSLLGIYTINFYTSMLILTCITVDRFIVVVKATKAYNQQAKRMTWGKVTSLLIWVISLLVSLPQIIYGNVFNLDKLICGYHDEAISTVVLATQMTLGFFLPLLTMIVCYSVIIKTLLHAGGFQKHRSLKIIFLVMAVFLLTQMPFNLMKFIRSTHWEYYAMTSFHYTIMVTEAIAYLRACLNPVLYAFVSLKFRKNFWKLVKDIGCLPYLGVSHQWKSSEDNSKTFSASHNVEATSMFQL
EBI2 conf – EBI2 antagonist hit retest, beta-arrestin, confirmation, cell-based, single concentration, luminescence, 7a,25-OHC stimulation. AID 651997, 2013. 7a,25-OHC antagonism. shares compounds with EBI2 antag. actives 29% (n = 2,400). inhibition, % at 5 µM;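 active = inhibition of at least 50%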
EBI2 ag – EBI2 agonist activity of antagonist hits, confirmation, counter-screen for EBI2 antagonist project, cell-based, single concentration, agonist mode, luminescence; EBI2-expressing cells, 60 min; 0% vehicle, 100% 7α,25-dihydroxycholesterol control; activation, % at 5 µM; 2,400 tested, under 10 active; shares compounds with EBI2 antag;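 active = activation of at least 50%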
bGal counter – E. coli beta-galactosidase enzyme inhibition, confirmation, counter-screen for EBI2 antagonist project, biochemical, luminescence, single concentration. shares compounds with EBI2 antag. purified beta-galactosidase, luminescent Galacton Star, 15 min. inhibition, % at 5 µM. actives 1% (n = 2,400). AID 652176, 2013;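 active = replicate-average signal at least 3 plate SD below neutral wells, shown as high inhibition, flagging enzyme-inhibiting false positives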;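 note: 0% = DMSO wells with enzyme and 100% = wells lacking enzyme; higher means stronger loss of beta-gal luminescence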
Starred values were filed as active, the others as inactive; nt = not tested or not shown. In the library only some 1.5% were active in any assay of this set; here they are far more common.

SMILES | APJ antag | APJ agonist | CCR6 antag | EBI2 antag | CXCR6 block | EBI2 conf | EBI2 ag | bGal counter
CCCCNc1c(-c2ccc(-c3ccc(C(C)=O)cc3)c(OC)c2)nc2cc(C)ccn12 | -4 | 2 | 18 | 67* | 14 | 52* | 1 | 6
CC(C)CC(=O)N1CCN(C(=O)c2cccc(F)c2)CC1 | 10 | 0 | -16 | -4 | -4 | nt | nt | nt
COc1ccc(/C=N/NC(N)=S)cc1OC(=O)c1cccc2ccccc12 | 1 | 11 | 9 | 56* | 9 | 5 | 2 | 3
COc1ccc(C2(C(=O)NCC3CCCO3)CCOCC2)cc1 (stereo not drawn) | 11 | 0 | 8 | 2 | -3 | nt | nt | nt
COc1ccc(OCCN2CCC(C(=O)NC(c3ccc(Cl)cc3)c3ncccc3C)CC2)cc1 (stereo not drawn) | nt | nt | nt | 55* | 6 | 17 | -2 | -14
O=C(Nc1ccc(S(=O)(=O)NCC2CCCO2)cc1)C1CC(=O)N(c2ccccc2)C1 (stereo not drawn) | 10 | -3 | 3 | 5 | 0 | nt | nt | nt
Cc1cc(C)nc(NS(=O)(=O)c2ccc(NC(=O)c3ccc4c(c3)OCO4)cc2)n1 | 1 | -1 | -1 | 2 | -6 | nt | nt | nt
Clc1ccc(Cc2ccc(SCc3ccccc3)nn2)c(Cl)c1 | -9 | -1 | 22 | 23 | 5 | nt | nt | nt
COc1ccc(-c2csc(NC(=S)NC(=O)c3ccccc3)n2)cc1Br | 23 | -7 | 12 | 7 | 8 | nt | nt | nt
O=C1N[C@@H](Cc2ccccc2)COC(=O)[C@@H](Cc2ccc(F)cc2)C/C=C\C[C@@H]1CC(=O)N(CCO)Cc1ccccc1 | 17 | -1 | 19 | 2 | 35 | nt | nt | nt
CCOc1ccc(NC(=S)Nc2ccc(Br)cc2Cl)cc1 | -5 | -3 | 14 | 68* | 10 | 43 | 2 | -2
COc1ccc(-c2nc(N)ncc2-c2ccccc2OC)c(O)c1 | 1 | -5 | 11 | 46* | -6 | 15 | 0 | 11
C/C(=N\NC(=O)C1CC1)c1ccc(Cl)cc1 | -19 | 2 | 13 | -15 | 4 | nt | nt | nt
CCOc1ccc(NC(=O)CSc2nc(C3CC3)nc3ccccc23)cc1 | -3 | -3 | 6 | 3 | 2 | nt | nt | nt
Cn1nc(Oc2ncc(C(F)(F)F)cc2Cl)cc1C(F)(F)F | -5 | 1 | 1 | 66* | 4 | 8 | -2 | -13
COC(=O)c1ccccc1NC(=O)CCc1ccccc1 | -2 | -4 | 11 | 9 | 0 | nt | nt | nt
O=C(c1ccco1)N1CCN(C(=O)c2cc3c(s2)-c2ccccc2OC3)CC1 | 21 | -1 | 19 | 70* | 2 | 62* | 1 | -1
FC(F)(F)Oc1ccccc1C(c1nnnn1Cc1ccccc1)N1CCN(C/C=C/c2ccccc2)CC1 (stereo not drawn) | nt | nt | nt | 67* | 23 | 24 | -1 | 6
O=C(c1ccc(Cl)cc1)N1CCC(O)(CSc2ccc(Cl)cc2)CC1 | 0 | -6 | 7 | 69* | -8 | 57* | 0 | -3
CC1(C)NC(=O)N(CC(=O)N2CCN(c3cccc(C(F)(F)F)c3)CC2)C1=O | 19 | -4 | 10 | 21 | -6 | nt | nt | nt
O=C1CC/C=C\C[C@@H](CC(=O)N(CCO)Cc2ccccc2)C(=O)NC[C@@H](c2ccccc2)O1 | 3 | -1 | 8 | -4 | 5 | nt | nt | nt
O=c1[nH]c(NC2CCN(S(=O)(=O)c3ccccc3C(F)(F)F)CC2)nc2c1CCCC2 | -21 | 12 | -36 | -15 | -8 | nt | nt | nt
O=C(c1ccc2ncsc2c1)N1CCN(c2nc3ccccc3s2)CC1 | 14 | 1 | 8 | 6 | -8 | nt | nt | nt
COc1ccc(-c2cn[nH]c2-c2ccc(OCC(=O)NN)cc2O)cc1 | -10 | 3 | 2 | -13 | 1 | nt | nt | nt
CCCn1cnc2c(sc3nc4c(cc32)CSC(C)(C)C4)c1=O | -1 | 2 | -6 | 4 | -5 | nt | nt | nt
SMILES | APJ antag | APJ agonist | CCR6 antag | EBI2 antag | CXCR6 block | EBI2 conf | EBI2 ag | bGal counter
C(=C/c1nccc2c1[nH]c1ccccc12)/c1ccc2c(c1)OCO2 | nt | nt | 0 | 56* | -8 | 43 | 1 | 4
O=C(CSc1nnc(-c2ccc(O)cc2)n1Cc1ccco1)N1CCc2ccccc2C1 | -4 | -1 | 10 | 76* | 0 | 15 | 0 | 1
COc1ccc(S(=O)(=O)N2CCC(C(=O)NCc3ccc(C)cc3)CC2)cc1 | 7 | 1 | 12 | 66* | 3 | 55* | 2 | 8
COCCOC(=O)c1c(NC(=O)CN2CCc3ccccc32)sc(C(N)=O)c1C | 4 | 0 | 5 | 70* | -8 | 22 | -1 | -11
Cc1cccc(NC(NC(=O)Cc2ccccc2)C(Cl)(Cl)Cl)c1 (stereo not drawn) | 3 | 2 | 15 | 17 | -2 | nt | nt | nt
CCC(C)NC(=O)c1cc(Cl)c(NC(=O)C2=C(C)OCCS2)cc1OC (stereo not drawn) | 8 | -1 | 2 | 26 | 2 | nt | nt | nt
Cc1occc1-c1nnc(SCC(=O)NCCc2ccccc2)n1C(C)c1ccccc1 (stereo not drawn) | -9 | 2 | 12 | 51* | 6 | 27 | -2 | -11
COc1cc(S(=O)(=O)NCc2ccccn2)ccc1Cl | 10 | 0 | 6 | -6 | 2 | nt | nt | nt
Cc1cccc(NC2=NCC(=O)N2Cc2cccs2)c1 | 11 | -1 | 19 | -10 | 9 | nt | nt | nt
Cc1noc(C(=O)Nc2cc(Cl)ccc2O)c1Cl | -21 | 0 | 13 | -6 | -13 | nt | nt | nt
Oc1ccc(-c2cnc3c(Nc4cccc(OC(F)(F)C(F)F)c4)nccn23)cc1 | nt | nt | nt | 73* | -6 | 32 | 0 | 2
Cc1ccc(/C=C/C(=O)NN2CCN(C)CC2)cc1 | 8 | -1 | 2 | 64* | -2 | 39 | -1 | -7
